Reference: ChEMBL document CHEMBL1671644, “Inhibition of human immunodeficiency virus type 1 infection by the candidate microbicide dapivirine, a nonnucleoside reverse transcriptase inhibitor” (Antimicrob Agents Chemother, 2009)
pIC50: −log10 of the molar value. Calls of active or inactive are those of the source. The calls are words filed in the database; no cut-off is given here.

Legend:
[1] = tested on: Human immunodeficiency virus 1; assay: Antiviral activity against HIV-1 Bal infected in 1 hr compound pretreated human ectocervical explant tissue assessed as inhibition of viral replication at 0.1 nM by RT-PCR; type: functional, organism-based
Method in brief: (§1)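 Ectocervical explants were pretreated with drug for 1 h, then exposed to HIV-1BaL (two 50% tissue infectious doses, about 10^4 TCID50 on PM-1) for 2 h at 37°C with drug present. Explants were washed and cultured overnight, then cultured separately for 10 days. Tissue was proteinase K-digested and proviral LTR DNA measured by multiplex qPCR against β-actin (10 copies/10^5 cells sensitivity). Two donors, triplicate.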

[2] = Toxicity against human cervical tissue explants at 1 mM after 24 hrs by MTT assay; conditions: 1000 µM
Method in brief: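 Uninfected ectocervical explants were exposed to drug for 2 or 24 h. Viability was measured by MTT reduction per milligram of tissue relative to unexposed explants, either immediately or after overnight culture. Three or four donors, triplicate.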

[3] = Selectivity index, ratio of CC50 for human monocyte derived macrophages to IC50 for HIV-1 Bal; type: functional
Method in brief: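 Selectivity index is CC50/IC50, using values determined in the same time period. CC50 was measured by MTT for TZM-bl and PM-1 cells and by trypan blue exclusion after 14 days for macrophages. Both were fitted by nonlinear regression.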

[4] = tested on: Human immunodeficiency virus 1; assay: Antiviral activity against HIV-1 Bal infected in human TZM-bl cells after 24 hrs by luciferase reporter gene assay; type: functional, organism-based; conditions: Human immunodeficiency virus 1, Bal
Method in brief: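 TZM-bl cells (5 x 10^4/well), cultured overnight, pretreated with drug 1 h, then infected with HIV-1 BaL (200 TCID50/ml). After 24 h, cells washed and lysed and luciferase read. Drug-treated wells compared with untreated controls; IC50 (infection at 50% of drug-free control) by nonlinear regression.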

[5] = tested on: Human immunodeficiency virus 1; assay: Antiviral activity against HIV-1 subtype CRF01_AE V022820 infected in human MT4 cells assessed as inhibition of viral replication relative to HIV-1 3B; type: functional
Method in brief: (§2)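 MT-4 cells (3 x 10^4/well) infected with site-directed mutants or recombinant clinical isolates (200 TCID50/well) with drug, cultured 3 to 5 days. Viability read by MTT colorimetric antivirogram assay. IC50 by nonlinear regression; fold change = IC50 for the test isolate / IC50 for wild-type HIV-1 IIIB tested in parallel (mean or median).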

[6] = tested on: Human immunodeficiency virus 1; assay: Antiviral activity against HIV-1 subtype B V022812 harboring NNRTI V179I mutant infected in human MT4 cells assessed as inhibition of viral replication relative to HIV-1 3B; type: functional; method in brief: as §2
[7] = tested on: Human immunodeficiency virus 1; assay: Antiviral activity against HIV-1 subtype B V022813 infected in human MT4 cells assessed as inhibition of viral replication relative to HIV-1 3B; type: functional; method in brief: as §2
[8] = tested on: Human immunodeficiency virus 1; assay: Antiviral activity against HIV-1 subtype B V022815 infected in human MT4 cells assessed as inhibition of viral replication relative to HIV-1 3B; type: functional
Method in brief: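 Recombinant clinical HIV-1 isolates (200 TCID50/well) were tested in MT-4 cells (3 x 10^4/well) over 3–5 days, with an MTT viability read-out. IC50 was fitted by nonlinear regression. Fold change is the isolate IC50 divided by the HIV-1IIIB IC50, tested in parallel.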

[9] = tested on: Human immunodeficiency virus 1; assay: Antiviral activity against HIV-1 subtype C V022829 infected in human MT4 cells assessed as inhibition of viral replication relative to HIV-1 3B; type: functional; method in brief: as §2
[10] = tested on: Human immunodeficiency virus 1; assay: Antiviral activity against HIV-1 subtype D V022818 infected in human MT4 cells assessed as inhibition of viral replication relative to HIV-1 3B; type: functional; method in brief: as §2
[11] = tested on: Human immunodeficiency virus 1; assay: Antiviral activity against HIV-1 subtype D V022819 infected in human MT4 cells assessed as inhibition of viral replication relative to HIV-1 3B; type: functional; method in brief: as §2
[12] = tested on: Human immunodeficiency virus 1; assay: Antiviral activity against HIV-1 subtype CRF05_DF V022823 infected in human MT4 cells assessed as inhibition of viral replication relative to HIV-1 3B; type: functional; method in brief: as §2
[13] = tested on: Human immunodeficiency virus 1; assay: Antiviral activity against HIV-1 subtype CRF05_DF V022833 harboring NNRTI V179I mutant infected in human MT4 cells assessed as inhibition of viral replication relative to HIV-1 3B; type: functional; method in brief: as §2
[14] = tested on: Human immunodeficiency virus 1; assay: Antiviral activity against HIV-1 subtype H V022828 harboring NNRTI K101Q and V179I mutant infected in human MT4 cells assessed as inhibition of viral replication relative to HIV-1 3B; type: functional; method in brief: as §2
[15] = tested on: Human immunodeficiency virus 1; assay: Antiviral activity against HIV-1 SM026 harboring NNTRI 103N and 181C mutant infected in human MT4 cells assessed as inhibition of viral replication relative to HIV-1 3B; type: functional; method in brief: as §2
[16] = tested on: Human immunodeficiency virus 1; assay: Antiviral activity against HIV-1 SM030 harboring NNTRI 100I mutant infected in human MT4 cells assessed as inhibition of viral replication relative to HIV-1 3B; type: functional; method in brief: as §2
[17] = tested on: Human immunodeficiency virus 1; assay: Antiviral activity against HIV-1 SM034 harboring NNTRI 188L mutant infected in human MT4 cells assessed as inhibition of viral replication relative to HIV-1 3B; type: functional; method in brief: as §2
[18] = tested on: Human immunodeficiency virus 1; assay: Antiviral activity against HIV-1 Bal infected in 1 hr compound pretreated human ectocervical explant tissue assessed as inhibition of viral replication by RT-PCR; type: functional, organism-based; method in brief: as §1
[19] = tested on: Human immunodeficiency virus 1; assay: Antiviral activity against HIV-1 Bal infected in human PM1 cells assessed as inhibition of transmission of virus to premissive T cells; type: functional, organism-based; conditions: Human immunodeficiency virus 1, Bal
Method in brief: (§3)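 Explants were pretreated with drug for 1 h, then exposed to HIV-1BaL for 2 h with drug present and washed. Cells that migrated out overnight were washed and cocultured with PM-1 cells (4 x 10^4/well) for about 10 days. Transfer was read as p24 by ELISA in coculture supernatant (detection limit 300 pg/ml). Two donors, triplicate.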

[20] = tested on: Human immunodeficiency virus 1; assay: Antiviral activity against HIV-1 Bal infected in human PM1 cells assessed as inhibition of transmission of virus to premissive T cells at 10 uM; type: functional; conditions: Human immunodeficiency virus 1, Bal; method in brief: as §3
[21] = tested on: Human immunodeficiency virus 1; assay: Antiviral activity against HIV-1 Bal infected in 2 hrs 10000 nM compound pretreated human ectocervical explant tissue assessed as prolonged inhibition of viral infection post compound removal measured after 6 days post compound removal; type: functional
Method in brief: (§4)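 Ectocervical explants were exposed to drug (0.01–10 µM) for 2 or 24 h at 37°C and washed. They received HIV-1BaL (2 h) on day 0, 2, 4 or 6 after drug removal, with no drug present. Read-outs at 10 days post-exposure: explant p24 ELISA, tissue proviral DNA by qPCR, and p24 in migratory cell–PM-1 cocultures. Three donors (2 h) or two donors (24 h), triplicate.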

[22] = tested on: Human immunodeficiency virus 1; assay: Antiviral activity against HIV-1 Bal infected in 24 hrs 100 to 1000 nM compound pretreated human ectocervical explant tissue assessed as prolonged inhibition of viral infection post compound removal measured after 6 days post compound removal; type: functional; method in brief: as §4
[23] = tested on: Human immunodeficiency virus 1; assay: Antiviral activity against HIV-1 Bal infected in human TZM-bl cells after 24 hrs by luciferase reporter assay; conditions: Human immunodeficiency virus 1, Bal

With `Cc1cc(C)c(Nc2ccnc(Nc3ccc(C#N)cc3)n2)c(C)c1` [DAPIVIRINE] the inhibition [1] was “Active”, the Activity [2] was “Non-toxic” and the “Selectivity Index” value [3] was 8333. The pIC50 [4] was 8.84, the IC90 [4] was 10.2 nM and the “Ratio IC50” value [5] was 0.9. For the same molecule, the “Ratio IC50” value [6] was 2, the “Ratio IC50” value [7] was 0.7 and the “Ratio IC50” value [8] was 2.2. For the same molecule, the “Ratio IC50” value [9] was 1, the “Ratio IC50” value [10] was 1.4 and the “Ratio IC50” value [11] was 1.5. For the same molecule, the “Ratio IC50” value [12] was 0.7, the “Ratio IC50” value [13] was 1 and the “Ratio IC50” value [14] was 1.5. The “Ratio IC50” value [15] was 63, the “Ratio IC50” value [16] was 18 and the “Ratio IC50” value [17] was 47. For the same molecule, the Activity [18] was “Dose-dependent effect”, the pIC50 ([18]; Human immunodeficiency virus 1, Bal) was 9.70 and the pIC50 [19] was 10.00. For the same molecule, the inhibition at 10 µM [20] was over 90%, the “inhibition (INH)” value [21] was 80% and the “inhibition (INH)” value [22] was 90%. It also gave a pIC50 [23] of 8.66.
